Experimental findings from ChEMBL document CHEMBL4308915, “Synthesis of novel pyrazoline derivatives and the evaluation of death mechanisms involved in their antileukemic activity” (Bioorg Med Chem, 2019) are described below.

Molecules are shown by their SMILES. pIC50: −log10 of the molar value. The source made the active and inactive calls. The rule behind the calls is not given here.

Data set [1] has as its system Jurkat. Nature of the data set: Cytotoxicity against human Jurkat cells assessed as reduction in cell viability after 48 hrs by MTT assay. In kind it is functional, cell-based. (In general: Formazan colour is commonly taken as a measure of viable cells.)
Data set [2] relates to K562. Nature of the data set: Induction of apoptosis in human K562 cells assessed as increase in membrane blebbing at 32 uM by acridine orange/ethidium bromide staining-based fluorescence microscopic analysis. In kind it is functional, cell-based.
Data set [3] can be described thus: (§1) Cytotoxicity against acute leukemia patient-derived bone marrow cells assessed as reduction in cell viability after 24 hrs. The following applies: Homo sapiens. In kind it is functional, cell-based. An outline of the steps:
(§2)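 Mononuclear cells from acute leukemia patient samples (peripheral blood or bone marrow, taken before first treatment at diagnosis or relapse) isolated by Ficoll-Hypaque.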

Another data set is filed under the species Homo sapiens. The description is as §1. In kind it is functional, cell-based. In a few lines: as §2
Data set [4] deals with K562. Nature of the data set: Induction of apoptosis in human K562 cells assessed as decrease in survivin level at 32 uM after 12 hrs by flow cytometric analysis relative to control. In kind it is functional. (In general: Flow cytometry measures light scatter and fluorescence of single cells or particles in a stream.)
A short description of data set [5]: Selectivity index, ratio of IC50 for human PBMC to IC50 for human Daudi cells after 24 hrs. An outline of the steps: (§3)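 MTT viability after 24 h exposure to 1-100µM; untreated control OD taken as 100%. IC50 by curve fitting in each line and in PBMC from six healthy donors (Ficoll-Hypaque). SI = IC50 PBMC / IC50 tumor line; SI ≥5 high, 2–5 moderate, <2 low.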

The test system of data set [6] is Jurkat. Nature of the data set: Induction of apoptosis in human Jurkat cells assessed as decrease in survivin level at 30.08 uM after 12 hrs by flow cytometric analysis relative to control. In kind it is functional.
Data set [7] relates to PBMC. Nature of the data set: Cytotoxicity against human PBMC assessed as reduction in cell viability after 24 hrs by MTT assay. In kind it is cell-based.
The test system of data set [8] is K562. Nature of the data set: Cytotoxicity against human K562 cells assessed as reduction in cell viability after 72 hrs by MTT assay. In kind it is functional, cell-based. To be noted: K562, 72 h.
Data set [9] has as its system PBMC. Nature of the data set: Cytotoxicity against human PBMC assessed as reduction in cell viability after 48 hrs by MTT assay. In kind it is cell-based.
Another data set has as its system Daudi. Nature of the data set: Cytotoxicity against human Daudi cells assessed as reduction in cell viability after 24 hrs by MTT assay. In kind it is functional, cell-based. An outline of the steps: (§4)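 MTT viability after 24 h exposure. Cells seeded at 5x10^4 per well and tested at 1-100 µM. Optical density of untreated cells set as 100% viable. IC50 derived by curve fitting. PBMC from healthy non-smoking volunteers, isolated by Ficoll-Hypaque.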

A short description of data set [10]: Selectivity index, ratio of IC50 for human PBMC to IC50 for mouse B16F10 cells after 24 hrs. In kind it is toxicity. The following applies: PBMC versus B16F10 cells, read-out: Ratio IC50. In a few lines:
as §3

Data set [11] is described as follows: Selectivity index, ratio of IC50 for human PBMC to IC50 for human K562 cells after 24 hrs. In kind it is toxicity. The following applies: PBMC versus K562 cells, read-out: Ratio IC50. In a few lines:
as §3

Data set [12] has as its system B16-F10. Nature of the data set: Cytotoxicity against mouse B16F10 cells assessed as reduction in cell viability after 24 hrs by MTT assay. To be noted: B16-F10, 24 h. In kind it is functional, cell-based. An outline of the steps: as §4
Data set [13] relates to Jurkat. Nature of the data set: Induction of apoptosis in human Jurkat cells assessed as increase in AIF release at 30.08 uM after 12 hrs by flow cytometric analysis relative to control. In kind it is functional.
Data set [14] relates to B16-F10. Nature of the data set: Cytotoxicity against mouse B16F10 cells assessed as reduction in cell viability after 72 hrs by MTT assay. In kind it is functional, cell-based. To be noted: B16-F10, 72 h.

One may read the pIC50 as −log10 of the IC50, conventionally taken in molar units. With `COc1cc(C2=NN(C(C)=O)C(c3ccc(Br)cc3)C2)cc(OC)c1OC` (stereo unspecified), the pIC50 in the data set with Jurkat [1] is 4.76; in [3], 4.01 to 4.51; in the data set with PBMC [7] it was 3.47; in the data set on K562 [8] it was 4.82; in the data set on PBMC [9], 3.54; in the data set with Daudi it was 4.30. Further, the pIC50 in the data set on B16-F10 [12] is 4.01; with B16-F10 [14] it was 4.20. The result in the data set with K562 [2] was Active. The Activity result in the data set listed under Homo sapiens is “Dose-dependent effect”; in the data set with K562 [4] it was 21.2%; in the data set on Jurkat [6], 10.7%; in the data set with Jurkat [13], 33.2%. In addition, in [5], the “Ratio IC50” value is recorded as 6.8. The results for the selectivity ratio at 24 h in [10] and in [11] were 3.4 and 11, respectively.
